We go through 12 molecules from ChEMBL document CHEMBL3286091, “Novel N-linked aminopiperidine-based gyrase inhibitors with improved hERG and in vivo efficacy against Mycobacterium tuberculosis” (J Med Chem, 2014).

Data set [1] concerns Mycobacterium tuberculosis. As to the kind of experiment: Antimycobacterial activity against wild-type Mycobacterium tuberculosis H37Rv ATCC 27294 after 16 to 18 days by BACTEC 7H12B microdilution method. It counts as functional. (In general: In broth dilution the organism is exposed to a series of concentrations in liquid medium.)
Data set [2] in a line: Octanol-sodium phosphate buffer partition coefficient, log D of the compound at 10 mM at pH 7.4 by shake-flask method. Type of data set: physicochemical.
In data set [3] the target is Voltage-gated inwardly rectifying potassium channel KCNH2 (Homo sapiens, UniProt Q12809). As to the kind of experiment: Inhibition of human ERG by patch clamp electrophysiological analysis. (Patch clamp records ionic current or voltage across a cell membrane.)
Voltage-gated inwardly rectifying potassium channel KCNH2, sequence (Q12809 whole entry): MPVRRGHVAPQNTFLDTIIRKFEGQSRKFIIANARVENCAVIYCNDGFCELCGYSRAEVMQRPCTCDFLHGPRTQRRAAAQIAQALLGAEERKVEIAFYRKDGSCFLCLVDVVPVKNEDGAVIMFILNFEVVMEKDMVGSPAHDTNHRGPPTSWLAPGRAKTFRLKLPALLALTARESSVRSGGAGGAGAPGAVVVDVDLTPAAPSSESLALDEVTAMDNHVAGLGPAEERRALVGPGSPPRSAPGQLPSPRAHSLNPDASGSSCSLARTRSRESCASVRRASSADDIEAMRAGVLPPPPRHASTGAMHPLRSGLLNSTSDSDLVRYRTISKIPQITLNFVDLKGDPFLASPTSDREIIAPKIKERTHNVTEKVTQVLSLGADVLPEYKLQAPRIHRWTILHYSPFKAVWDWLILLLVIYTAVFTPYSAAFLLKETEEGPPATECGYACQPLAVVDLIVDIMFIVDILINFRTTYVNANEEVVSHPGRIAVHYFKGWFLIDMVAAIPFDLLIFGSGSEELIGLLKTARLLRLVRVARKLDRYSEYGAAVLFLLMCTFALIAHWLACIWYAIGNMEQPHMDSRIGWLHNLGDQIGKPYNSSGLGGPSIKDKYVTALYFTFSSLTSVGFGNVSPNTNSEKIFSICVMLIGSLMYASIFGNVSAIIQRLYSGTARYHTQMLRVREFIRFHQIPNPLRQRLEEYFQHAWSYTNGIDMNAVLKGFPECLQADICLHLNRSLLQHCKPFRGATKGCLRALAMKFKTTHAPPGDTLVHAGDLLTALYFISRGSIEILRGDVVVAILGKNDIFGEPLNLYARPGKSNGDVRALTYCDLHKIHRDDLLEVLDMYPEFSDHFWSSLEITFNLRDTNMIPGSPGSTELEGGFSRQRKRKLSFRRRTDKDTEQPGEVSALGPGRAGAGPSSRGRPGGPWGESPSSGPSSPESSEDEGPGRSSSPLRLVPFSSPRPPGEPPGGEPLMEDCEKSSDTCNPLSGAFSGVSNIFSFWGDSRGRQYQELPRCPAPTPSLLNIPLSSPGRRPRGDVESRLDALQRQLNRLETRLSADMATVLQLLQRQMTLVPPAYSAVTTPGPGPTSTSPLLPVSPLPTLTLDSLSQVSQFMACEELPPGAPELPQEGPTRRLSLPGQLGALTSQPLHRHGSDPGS
Data set [4] concerns the target DNA gyrase subunit A/DNA gyrase subunit B (Mycobacterium tuberculosis (strain ATCC 25618 / H37Rv), UniProt P9WG45+P9WG47). As to the kind of experiment: Inhibition of Mycobacterium tuberculosis H37Rv DNA gyrase holoenzyme-mediated supercoiling of pBR322 DNA after 90 mins by agarose gel electrophoresis.
For a further data set, the target named is DNA gyrase subunit B (Mycobacterium smegmatis, UniProt P0C559). As to the kind of experiment: Inhibition of Mycobacterium smegmatis DNA gyrase-B ATPase activity. On the set-up: species or system Mycolicibacterium smegmatis.
DNA gyrase subunit B, sequence (P0C559 whole entry): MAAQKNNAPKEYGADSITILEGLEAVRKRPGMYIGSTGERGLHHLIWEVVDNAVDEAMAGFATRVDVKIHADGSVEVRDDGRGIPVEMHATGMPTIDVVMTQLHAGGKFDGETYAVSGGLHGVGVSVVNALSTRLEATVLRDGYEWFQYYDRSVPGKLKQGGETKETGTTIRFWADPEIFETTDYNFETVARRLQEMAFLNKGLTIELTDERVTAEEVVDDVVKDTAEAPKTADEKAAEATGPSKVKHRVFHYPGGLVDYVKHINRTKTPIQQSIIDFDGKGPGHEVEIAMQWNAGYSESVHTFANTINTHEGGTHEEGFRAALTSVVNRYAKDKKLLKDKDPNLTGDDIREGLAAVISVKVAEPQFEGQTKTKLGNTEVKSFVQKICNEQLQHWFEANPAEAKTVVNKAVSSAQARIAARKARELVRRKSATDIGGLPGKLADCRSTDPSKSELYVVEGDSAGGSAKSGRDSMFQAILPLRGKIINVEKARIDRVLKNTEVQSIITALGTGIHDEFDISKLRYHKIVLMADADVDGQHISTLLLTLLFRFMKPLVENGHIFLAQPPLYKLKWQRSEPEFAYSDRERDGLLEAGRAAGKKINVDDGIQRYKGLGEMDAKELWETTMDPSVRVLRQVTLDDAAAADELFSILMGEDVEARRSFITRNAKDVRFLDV
A short description of data set [5]: Apparent permeability from apical to basolateral side in human Caco2 cells. It counts as ADME, cell-based. The conditions noted are these: Caco-2.
The nature of data set [6]: Apparent permeability from basolateral to apical side in human Caco2 cells. Type of data set: ADME, cell-based. Conditions: Caco-2. (Caco-2 cells form a polarised layer with tight junctions and transporters.)
Data set [7] in a line: Clearance in rat at 40 mg/kg, po and 5 mg/kg, iv by LC-MS/MS analysis. Type of data set: ADME, organism-based. Conditions: in vivo. Summed up: (§1)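 Rats were dosed with the 5% dextrose (pH 4−5) formulation, 5 mg/kg iv and 40 mg/kg po. Plasma was precipitated with acetonitrile and analysed by LC−MS/MS with a carbamazepine internal standard. Parameters were derived by noncompartmental analysis.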

A short description of data set [8]: Oral bioavailability in rat at 40 mg/kg by LC-MS/MS analysis. It counts as ADME, organism-based. Conditions: in vivo. Summed up: as §1
Data set [9] concerns Mycobacterium tuberculosis. As to the kind of experiment: Bactericidal activity against Mycobacterium tuberculosis infected in human THP1 cells at 1 ug/ml for 7 days. Type of data set: functional, THP-1. Summed up: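 Adherent THP-1 macrophages infected with Mtb were exposed to compound at 1 μg/mL for 7 days at 37 °C. Kill was expressed as log reduction versus the untreated control.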

The subject of data set [10] is Mycobacterium tuberculosis. As to the kind of experiment: Antimycobacterial activity against Mycobacterium tuberculosis infected in aminobenzotriazole-pretreated BALB/c mouse chronic tuberculosis model assessed as reduction in log10CFU at 40 to 80 mg/kg, po bid for 20 days. Type of data set: functional. Conditions: dose mg/kg 40-80. The procedure, abridged:
(§2)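 Aerosol-infected BALB/c mice in BSL3, three per group. Treatment began 3 days (acute) or 4 weeks (chronic) after infection. ABT 100 mg/kg po in water was given 2 h before oral gavage of compound in 5% dextrose (pH 4−5 with acetic acid), 10 mL/kg, twice daily at 8 h intervals. Courses were 20 days (7 days/week) or 8 weeks (6 days/week). Lung homogenates were plated on 7H11 for cfu.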

Data set [11] relates to Mycobacterium tuberculosis. As to the kind of experiment: Antimycobacterial activity against Mycobacterium tuberculosis infected in aminobenzotriazole-pretreated BALB/c mouse chronic tuberculosis model assessed as reduction in log10CFU at 40 to 80 mg/kg, po bid for 8 weeks. Type of data set: functional, organism-based. The procedure, abridged:
as §2

The nature of data set [12]: Fraction unbound in aminobenzotriazole-pretreated BALB/c mouse plasma infected with Mycobacterium tuberculosis by LC-MS/MS analysis. It counts as ADME, cell-free.
Data set [13] can be described thus: Ratio of fAUC in aminobenzotriazole-pretreated Mycobacterium tuberculosis infected BALB/c mouse at 20 mg/kg, po to MIC for wild-type Mycobacterium tuberculosis H37Rv ATCC 27294. The procedure, abridged:
(§3)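 PK was measured in infected, ABT-pretreated mice during efficacy dosing (oral, 5% dextrose pH 4−5) on day 18 or 19. Saphenous blood was taken at 5, 15 and 30 min and 1, 2, 4 and 6 h. Plasma was precipitated with acetonitrile and analysed by LC−MS/MS. AUC came from noncompartmental analysis; free AUC/MIC and %free T>MIC used the unbound fraction and MIC.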

A further data set deals with Mus musculus. As to the kind of experiment: fT>MIC in BALB/c mouse infected with Mycobacterium tuberculosis at 20 mg/kg, po. The procedure, abridged: as §3

≈ marks a conversion by molar mass, not a printed value. Calls of active or inactive are those of the source. The calls are words filed in the database; no cut-off is given here.

DNA gyrase subunit A/DNA gyrase subunit B, sequence (P9WG45 whole entry): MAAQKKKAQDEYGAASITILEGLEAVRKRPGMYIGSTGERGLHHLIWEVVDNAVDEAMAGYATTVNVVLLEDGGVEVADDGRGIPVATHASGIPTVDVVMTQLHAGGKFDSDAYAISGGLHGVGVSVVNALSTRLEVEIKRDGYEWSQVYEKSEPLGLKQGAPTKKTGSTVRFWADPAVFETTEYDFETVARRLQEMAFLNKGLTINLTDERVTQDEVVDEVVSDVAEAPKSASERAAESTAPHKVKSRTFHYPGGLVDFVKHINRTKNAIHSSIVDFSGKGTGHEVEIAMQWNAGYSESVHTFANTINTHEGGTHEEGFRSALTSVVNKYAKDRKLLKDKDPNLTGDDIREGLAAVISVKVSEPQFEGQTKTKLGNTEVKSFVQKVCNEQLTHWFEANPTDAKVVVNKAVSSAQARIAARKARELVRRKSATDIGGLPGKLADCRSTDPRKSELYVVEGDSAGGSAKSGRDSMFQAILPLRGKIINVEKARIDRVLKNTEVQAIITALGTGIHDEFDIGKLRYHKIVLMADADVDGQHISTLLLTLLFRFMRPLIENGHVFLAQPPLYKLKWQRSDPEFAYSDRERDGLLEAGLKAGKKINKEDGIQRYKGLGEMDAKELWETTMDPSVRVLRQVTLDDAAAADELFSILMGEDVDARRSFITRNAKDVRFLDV
DNA gyrase subunit A/DNA gyrase subunit B, sequence (P9WG47 whole entry): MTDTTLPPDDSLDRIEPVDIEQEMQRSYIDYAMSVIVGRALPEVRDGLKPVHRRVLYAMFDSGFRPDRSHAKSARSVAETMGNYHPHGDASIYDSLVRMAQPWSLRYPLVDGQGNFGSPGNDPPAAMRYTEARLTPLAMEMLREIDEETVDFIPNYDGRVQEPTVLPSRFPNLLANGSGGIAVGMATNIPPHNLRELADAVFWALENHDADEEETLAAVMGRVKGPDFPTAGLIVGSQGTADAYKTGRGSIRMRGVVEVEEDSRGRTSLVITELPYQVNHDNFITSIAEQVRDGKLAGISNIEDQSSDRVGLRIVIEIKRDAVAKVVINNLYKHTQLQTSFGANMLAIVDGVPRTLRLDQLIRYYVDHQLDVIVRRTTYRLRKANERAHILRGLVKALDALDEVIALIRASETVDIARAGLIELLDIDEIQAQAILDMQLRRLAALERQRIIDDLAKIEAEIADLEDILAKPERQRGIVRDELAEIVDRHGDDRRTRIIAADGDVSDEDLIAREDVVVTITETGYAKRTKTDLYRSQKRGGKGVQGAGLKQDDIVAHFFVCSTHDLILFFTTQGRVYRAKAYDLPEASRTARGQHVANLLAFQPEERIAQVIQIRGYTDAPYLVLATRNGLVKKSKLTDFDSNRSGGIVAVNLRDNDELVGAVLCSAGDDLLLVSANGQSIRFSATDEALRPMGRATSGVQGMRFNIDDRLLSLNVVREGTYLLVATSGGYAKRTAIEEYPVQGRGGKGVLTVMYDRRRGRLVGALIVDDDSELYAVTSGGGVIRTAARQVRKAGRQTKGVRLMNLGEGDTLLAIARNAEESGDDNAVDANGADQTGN

Broadly, the MIC is the lowest concentration found to suppress growth. Read a high MIC as a need for much substance. As usually defined, the logD is lipophilicity at a set pH, counting ionised and neutral species. Lower therefore signals lower lipophilicity. For orientation: IC50 means the concentration needed to halve the response being measured. High values mean a need for much substance, low ones inhibition by little substance. The molecule `COc1cnc2ccc(=O)n(CCN3CCC(NCc4cnc(C)c(C#N)n4)CC3)c2c1` came in with a minimum inhibitory concentration (MIC) in [1] of 0.5 µg/mL (≈ 1.15 µM). The same molecule gave a log distribution coefficient (logD) at 10000 µM in [2] of 0.89. Inhibition in [3] was half-maximal at 69 µM (IC50).

Broadly, the Papp A→B is the apparent permeability from the apical to the basolateral side of a cell layer. One may read the Papp B→A as how fast a substance crosses the layer from the basolateral side. Consider `Cc1nc(CNC2CCN(CCn3c(=O)ccc4ccc(C#N)cc43)CC2)ccc1C#N`, for which, in [1], the minimum inhibitory concentration (MIC) was above 16 µg/mL. The IC50 in data set [4] is above 100000 nM; at DNA gyrase subunit B, above 100 µM; in data set [3], 5.3 µM. The pH-dependent lipophilicity (logD) at 10000 µM in data set [2] was found to be 1.1. Also, in data set [5], the Papp A→B worked out at 17.1 ×10⁻⁶ cm/s. The Papp B→A in data set [6] came to 9.1 ×10⁻⁶ cm/s.

In general, bioavailability refers to the share of a dose that reaches the circulation, judged against a reference dose that is usually intravenous. The low end stands for poor availability, the high end for good availability. For the molecule `COc1cnc2ccc(=O)n(CCN3CC[C@@H](NCc4cnc(C)c(C#N)c4)[C@@H](OC)C3)c2c1`, the minimal inhibitory concentration (MIC) in data set [1] turned out to be 0.06 µg/mL (≈ 0.13 µM). Also, the logD at 10000 µM in [2] was determined as 0.99. For the same molecule, the Papp A→B in [5] is 11.7 ×10⁻⁶ cm/s. In [6], the apparent permeability from basolateral to apical (Papp B→A) amounted to 9.9 ×10⁻⁶ cm/s. In addition, the clearance in data set [7] amounted to 54 mL/min/kg. In addition, in [8], the bioavailability came to 73%.

For the molecule `COc1cnc2ccc(=O)n(CCN3CC[C@@H](NCc4ccc5c(n4)NC(=O)CO5)[C@@H](OC)C3)c2c1`, the lowest concentration to inhibit growth in data set [1] (MIC) was 0.13 µg/mL (≈ 0.263 µM). The logD at 10000 µM in data set [2] was 0.4. In data set [3], this molecule returned a half-maximal inhibitory concentration (IC50) above 100 µM.

Molecule `COc1cc(C#N)c2ccc(=O)n(CCN3CCC(NCc4cnc(C)c(C#N)c4)CC3)c2c1` registered an MIC in data set [1] of 0.01 µg/mL (≈ 0.0219 µM). In addition, the results for the IC50 in [4] and in [3] were 65 nM and 2.5 µM, respectively. In data set [2], this molecule registered a logD at 10000 µM of 1.86. In addition, in data set [5], the Papp A→B was determined as 10 ×10⁻⁶ cm/s. Moreover, the Papp B→A in data set [6] turned out to be 4.7 ×10⁻⁶ cm/s. The clearance in data set [7] was 10 mL/min/kg. Besides, the bioavailability in [8] was determined as 59%.

Take `COc1cnc2ccc(=O)n(CCN3CCC(NCc4cnc(OC)c(C#N)c4)CC3)c2c1`: in [1], inhibition of growth (MIC) required 0.06 µg/mL (≈ 0.134 µM). The same molecule displayed a logD at 10000 µM in data set [2] of 1.2. In addition, the IC50 in [3] was determined as 12 µM. In addition, the Papp A→B in [5] stood at 13 ×10⁻⁶ cm/s. For the same molecule, the basolateral-to-apical permeability (Papp B→A) in data set [6] stood at 9 ×10⁻⁶ cm/s.

Molecule `Cc1ncc(CN[C@@H]2CCN(CCn3c(=O)ccc4ncc(F)cc43)C[C@@H]2F)cc1C#N` yielded an MIC in data set [1] of 0.25 µg/mL (≈ 0.57 µM). For the same molecule, the log distribution coefficient (logD) at 10000 µM in [2] was determined as 0.92. Besides, the Papp A→B in [5] is 17.7 ×10⁻⁶ cm/s. The basolateral-to-apical permeability (Papp B→A) in [6] came to 15.4 ×10⁻⁶ cm/s. In [7], this molecule registered a clearance of 30 mL/min/kg. Further, in [8], the bioavailability is above 100%.

In turn, `N#Cc1ccc2ccc(=O)n(CCN3CCC(NCc4cc5c(cn4)OCCO5)CC3)c2c1` came in with a minimum inhibitory concentration (MIC) in data set [1] of 2 µg/mL (≈ 4.49 µM). Moreover, the IC50 in data set [4] is 1050 nM; against DNA gyrase subunit B, above 100 µM. For the same molecule, the logD at 10000 µM in data set [2] was found to be 0.7. Moreover, in data set [5], the apical-to-basolateral permeability (Papp A→B) was 1.9 ×10⁻⁶ cm/s. Moreover, the Papp B→A in data set [6] was found to be 38.3 ×10⁻⁶ cm/s.

`COc1c(N2C[C@@H]3CCCN[C@@H]3C2)c(F)cc2c(=O)c(C(=O)O)cn(C3CC3)c12` [MOXIFLOXACIN]: the MIC in data set [1] turned out to be 0.06 µg/mL (≈ 0.149 µM). In [9], this molecule showed an LCK of 2.3.

A word on the fraction unbound: it is free concentration divided by total concentration. Consider `Cc1ncc(CNC2CCN(CCn3c(=O)ccc4ccc(C#N)cc43)CC2)cc1C#N`, for which, in [10], the log10cfu was found to be 0.5. In data set [11], the result was Active. Besides, the unbound share (fraction unbound) in [12] is 0.43. Besides, the fAUC/MIC in data set [13] is 159. In addition, the “fT>MIC” value in the data set with Mus musculus was determined as 58%. For the same molecule, in data set [1], 0.06 µg/mL (≈ 0.141 µM) was the least that counted as inhibitory (MIC). Moreover, the IC50 was 250 nM in data set [4], above 100 µM against DNA gyrase subunit B and 26 µM in data set [3]. In data set [2], the logD at 10000 µM was found to be 1.3. Besides, the Papp A→B in data set [5] turned out to be 13.6 ×10⁻⁶ cm/s. Also, the Papp B→A in data set [6] worked out at 7.4 ×10⁻⁶ cm/s. In [7], this molecule gave a clearance of 41 mL/min/kg. The bioavailability in [8] was above 100%.

Molecule `CO[C@H]1/C=C/O[C@@]2(C)Oc3c(C)c(O)c4c(O)c(c(/C=N/N5CCN(C)CC5)c(O)c4c3C2=O)NC(=O)/C(C)=C\C=C\[C@H](C)[C@H](O)[C@@H](C)[C@@H](O)[C@@H](C)[C@H](OC(C)=O)[C@@H]1C` [RIFAMPIN] registered an MIC in data set [1] of 0.015 µg/mL (≈ 0.0182 µM).

The molecule `COc1cnc2ccc(=O)n(CCN3CCC(NC(=O)c4cnc(C)c(C#N)c4)CC3)c2c1` had a minimum inhibitory concentration (MIC) in data set [1] of 0.13 µg/mL (≈ 0.291 µM). The molecule also showed a logD at 10000 µM in [2] of 1.4. This molecule also showed a half-inhibitory concentration (IC50) in data set [3] of 74 µM. In addition, in [5], the Papp A→B was 4.2 ×10⁻⁶ cm/s. Further, the Papp B→A in [6] was 13 ×10⁻⁶ cm/s.
